{"source": "ChEMBL document CHEMBL5724801", "about": "“EUbOPEN Chemogenomics Library - Multiplex” (2024)", "tested_on": "Fibroblast", "test": "Multiplex assay against human fibroblast", "assay_type": "toxicity, cell-based", "method_in_brief": "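Values for tubulin, mitochondrial-mass and membrane-permeability phenotypes are per cents of cells with healthy nuclei. These cells were identified by CellPathfinder machine-learning gating of live cells that had been stained at seeding with Hoechst33342, BioTracker Green Microtubule Cytoskeleton Dye, MitoTracker Red and Annexin V Alexa Fluor 680 and imaged on a CQ1 microscope at 37°C and 5% CO2 after compound addition. The gating first set Hoechst high-intensity objects apart from normal cells, then split normal cells into healthy, pyknosed or fragmented nuclei, and pyknosed cells into mitotic or apoptotic.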", "key": {"[1]": {"conditions": "12 h, 1 µM, compound concentration 1 uM"}, "[2]": {"conditions": "12 h, 10 µM, compound concentration 10 uM"}, "[3]": {"conditions": "24 h, 1 µM, compound concentration 1 uM"}, "[4]": {"conditions": "24 h, 10 µM, compound concentration 10 uM"}, "[5]": {"conditions": "48 h, 1 µM, compound concentration 1 uM"}, "[6]": {"conditions": "48 h, 10 µM, compound concentration 10 uM"}}, "note": "Values joined by “and” are separate entries in the source; they are usually repeats but may differ in a detail not shown here. Equal values may be shown once.", "data": [{"smiles": "COCCn1c(C)c(C)s/c1=N\\C(=O)C1C(C)(C)C1(C)C", "values": [{"measurement": "Population Apoptotic (%)", "setting": "[1]", "result": "43% and 40%"}, {"measurement": "Population Fragmented Nuclei (%)", "setting": "[1]", "result": "18% and 22%"}, {"measurement": "Population Healthy Nuclei (%)", "setting": "[1]", "result": "69% and 57%"}, {"measurement": "Population Hoechst High Intensity Objects (%)", "setting": "[1]", "result": "0% and 4%"}, {"measurement": "Population Membrane Permeable-Phenotype (%)", "setting": "[1]", "result": "0% and 1%"}, {"measurement": "Population Mitochondria Different-Phenotype (%)", "setting": "[1]", "result": "7% and 5%"}, {"measurement": "Population Mitotic Cells (%)", "setting": "[1]", "result": "56% and 60%"}, {"measurement": "Population Normal (%)", "setting": "[1]", "result": "99% and 95%"}, {"measurement": "Population Pyknosed Nuclei (%)", "setting": "[1]", "result": "11% and 19%"}, {"measurement": "Population Tubulin-Different-Phenotype (%)", "setting": "[1]", "result": "34% and 32%"}, {"measurement": "Total Cell Count", "setting": "[1]", "result": "136 and 133"}, {"measurement": "Population Apoptotic (%)", "setting": "[2]", "result": "64% and 37%"}, {"measurement": "Population Fragmented Nuclei (%)", "setting": "[2]", "result": "19% and 38%"}, {"measurement": "Population Healthy Nuclei (%)", "setting": "[2]", "result": "59% and 40%"}, {"measurement": "Population Hoechst High Intensity Objects (%)", "setting": "[2]", "result": "2% and 6%"}, {"measurement": "Population Mitochondria Different-Phenotype (%)", "setting": "[2]", "result": "14% and 8%"}, {"measurement": "Population Mitotic Cells (%)", "setting": "[2]", "result": "35% and 62%"}, {"measurement": "Population Normal (%)", "setting": "[2]", "result": "97% and 93%"}, {"measurement": "Population Pyknosed Nuclei (%)", "setting": "[2]", "result": "20% and 21%"}, {"measurement": "Population Tubulin-Different-Phenotype (%)", "setting": "[2]", "result": "56% and 64%"}, {"measurement": "Total Cell Count", "setting": "[2]", "result": "167 and 120"}, {"measurement": "Population Apoptotic (%)", "setting": "[3]", "result": "64% and 54%"}, {"measurement": "Population Fragmented Nuclei (%)", "setting": "[3]", "result": "15% and 28%"}, {"measurement": "Population Healthy Nuclei (%)", "setting": "[3]", "result": "72% and 54%"}, {"measurement": "Population Hoechst High Intensity Objects (%)", "setting": "[3]", "result": "2% and 3%"}, {"measurement": "Population Membrane Permeable-Phenotype (%)", "setting": "[3]", "result": "1% and 5%"}, {"measurement": "Population Mitochondria Different-Phenotype (%)", "setting": "[3]", "result": 5, "unit": "%"}, {"measurement": "Population Mitotic Cells (%)", "setting": "[3]", "result": "35% and 45%"}, {"measurement": "Population Normal (%)", "setting": "[3]", "result": "97% and 96%"}, {"measurement": "Population Pyknosed Nuclei (%)", "setting": "[3]", "result": "11% and 17%"}, {"measurement": "Population Tubulin-Different-Phenotype (%)", "setting": "[3]", "result": "38% and 37%"}, {"measurement": "Total Cell Count", "setting": "[3]", "result": "122 and 132"}, {"measurement": "Population Apoptotic (%)", "setting": "[4]", "result": "68% and 33%"}, {"measurement": "Population Fragmented Nuclei (%)", "setting": "[4]", "result": "20% and 40%"}, {"measurement": "Population Healthy Nuclei (%)", "setting": "[4]", "result": "59% and 36%"}, {"measurement": "Population Hoechst High Intensity Objects (%)", "setting": "[4]", "result": "4% and 3%"}, {"measurement": "Population Membrane Permeable-Phenotype (%)", "setting": "[4]", "result": "0% and 11%"}, {"measurement": "Population Mitochondria Different-Phenotype (%)", "setting": "[4]", "result": "15% and 19%"}, {"measurement": "Population Mitotic Cells (%)", "setting": "[4]", "result": "31% and 66%"}, {"measurement": "Population Normal (%)", "setting": "[4]", "result": "95% and 96%"}, {"measurement": "Population Pyknosed Nuclei (%)", "setting": "[4]", "result": "19% and 23%"}, {"measurement": "Population Tubulin-Different-Phenotype (%)", "setting": "[4]", "result": "61% and 66%"}, {"measurement": "Total Cell Count", "setting": "[4]", "result": "154 and 120"}, {"measurement": "Population Apoptotic (%)", "setting": "[5]", "result": 60, "unit": "%"}, {"measurement": "Population Fragmented Nuclei (%)", "setting": "[5]", "result": "23% and 31%"}, {"measurement": "Population Healthy Nuclei (%)", "setting": "[5]", "result": "63% and 56%"}, {"measurement": "Population Hoechst High Intensity Objects (%)", "setting": "[5]", "result": "4% and 7%"}, {"measurement": "Population Membrane Permeable-Phenotype (%)", "setting": "[5]", "result": "0% and 2%"}, {"measurement": "Population Mitochondria Different-Phenotype (%)", "setting": "[5]", "result": 4, "unit": "%"}, {"measurement": "Population Mitotic Cells (%)", "setting": "[5]", "result": 40, "unit": "%"}, {"measurement": "Population Normal (%)", "setting": "[5]", "result": "95% and 92%"}, {"measurement": "Population Pyknosed Nuclei (%)", "setting": "[5]", "result": "12% and 11%"}, {"measurement": "Population Tubulin-Different-Phenotype (%)", "setting": "[5]", "result": "43% and 45%"}, {"measurement": "Total Cell Count", "setting": "[5]", "result": "123 and 140"}, {"measurement": "Population Apoptotic (%)", "setting": "[6]", "result": "75% and 58%"}, {"measurement": "Population Fragmented Nuclei (%)", "setting": "[6]", "result": "23% and 49%"}, {"measurement": "Population Healthy Nuclei (%)", "setting": "[6]", "result": "56% and 34%"}, {"measurement": "Population Hoechst High Intensity Objects (%)", "setting": "[6]", "result": "7% and 8%"}, {"measurement": "Population Membrane Permeable-Phenotype (%)", "setting": "[6]", "result": "0% and 14%"}, {"measurement": "Population Mitochondria Different-Phenotype (%)", "setting": "[6]", "result": "22% and 11%"}, {"measurement": "Population Mitotic Cells (%)", "setting": "[6]", "result": "25% and 41%"}, {"measurement": "Population Normal (%)", "setting": "[6]", "result": "92% and 91%"}, {"measurement": "Population Pyknosed Nuclei (%)", "setting": "[6]", "result": "20% and 16%"}, {"measurement": "Population Tubulin-Different-Phenotype (%)", "setting": "[6]", "result": "67% and 65%"}, {"measurement": "Total Cell Count", "setting": "[6]", "result": "151 and 111"}]}]}
